# Reference: ChEMBL document CHEMBL4308829, “Design and Synthesis of Novel Positive Allosteric Modulators of α7 Nicotinic Acetylcholine Receptors with the Ability To Rescue Auditory Gating Deficit in Mice” (J Med Chem, 2018)
# Activity calls are given as the source filed them. Unless noted, the calls are words filed in the database; no cut-off is given here.
# Assays:
# [1] = Apparent volume of distribution during terminal phase in rat at 60 mg/kg, po by LC-MS/MS analysis; assay type: ADME, organism-based; conditions: in vivo
# Summary of the method: (§1)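 Rat plasma stored at -20 °C, spiked with internal standard, protein-precipitated with methanol, centrifuged and filtered before LC-MS/MS. C18 column at 40 °C, acetonitrile/0.1% formic acid (80:20) isocratic at 0.5 mL/min. Positive ESI with MRM m/z 400.0->129.9. Parameters taken per rat by non-compartmental analysis, n = 3.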
# [2] = target: Neuronal acetylcholine receptor subunit alpha-7 (Homo sapiens, UniProt P36544); experiment: Agonist activity at human alpha7 nAChR expressed in Xenopus laevis oocytes assessed as induction of channel current at -90 mV holding potential by two-electrode voltage clamp method; assay type: cell-based
# Sequence of Neuronal acetylcholine receptor subunit alpha-7 (P36544 whole entry): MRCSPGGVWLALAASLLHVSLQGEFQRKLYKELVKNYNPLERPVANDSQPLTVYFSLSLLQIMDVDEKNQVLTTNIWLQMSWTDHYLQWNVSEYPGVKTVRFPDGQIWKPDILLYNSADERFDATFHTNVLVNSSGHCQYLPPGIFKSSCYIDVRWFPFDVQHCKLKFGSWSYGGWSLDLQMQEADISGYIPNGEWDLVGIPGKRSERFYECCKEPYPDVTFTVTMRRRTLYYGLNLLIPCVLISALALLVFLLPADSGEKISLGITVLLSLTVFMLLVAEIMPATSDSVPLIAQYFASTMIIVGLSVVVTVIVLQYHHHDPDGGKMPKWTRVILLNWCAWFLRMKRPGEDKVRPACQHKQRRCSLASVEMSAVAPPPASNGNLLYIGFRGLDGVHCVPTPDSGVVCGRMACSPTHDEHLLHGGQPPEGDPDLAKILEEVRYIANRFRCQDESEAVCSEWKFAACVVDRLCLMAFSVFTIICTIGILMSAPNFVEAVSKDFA
# [3] = Half life in rat at 3 mg/kg, iv by LC-MS/MS analysis; assay type: ADME, organism-based; conditions: in vivo; summary of the method: as §1
# [4] = tested on: Mus musculus; experiment: (§2) Anti-schizophrenic activity in C57BL/6J mouse assessed as protection against MK-801-induced auditory gating deficit by measuring prepulse inhibition impairment at 1 mg/kg, ip at 8 to 16 dB prepulse intensity pretreated for 30 mins starting from 30 mins post alpha7 nAChR antagonist MLA treatment followed by MK-801 treatment and measured after 30 mins (reference value: 8.7%); assay type: functional; parameters: scale not given: the % may be the effect or the level left
# Summary of the method: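 Mice given MLA 3 mg/kg i.p. 30 min before, then compound 1 mg/kg i.p. 60 min before test and MK-801 0.1 mg/kg i.p. 30 min before test. PPI measured at prepulses 8-16 dB above 68 dB background. %PPI = (1 − prepulse-pulse/pulse-only)×100, one-way ANOVA.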
# [5] = tested on: Mus musculus; experiment: as §2, with “mins” for “mins starting from 30 mins post alpha7 nAChR antagonist MLA treatment”; assay type: functional; parameters: scale not given: the % may be the effect or the level left
# [6] = MRT in rat at 3 mg/kg, iv by LC-MS/MS analysis; assay type: ADME, organism-based; conditions: in vivo; summary of the method: as §1
# [7] = target: Voltage-gated inwardly rectifying potassium channel KCNH2 (Homo sapiens, UniProt Q12809); experiment: Inhibition of human ERG expressed in HEK293 cells up to 30 uM at -80 mV holding potential by whole-cell patch clamp assay; assay type: cell-based
# Sequence of Voltage-gated inwardly rectifying potassium channel KCNH2 (Q12809 whole entry, the tested form may be a part): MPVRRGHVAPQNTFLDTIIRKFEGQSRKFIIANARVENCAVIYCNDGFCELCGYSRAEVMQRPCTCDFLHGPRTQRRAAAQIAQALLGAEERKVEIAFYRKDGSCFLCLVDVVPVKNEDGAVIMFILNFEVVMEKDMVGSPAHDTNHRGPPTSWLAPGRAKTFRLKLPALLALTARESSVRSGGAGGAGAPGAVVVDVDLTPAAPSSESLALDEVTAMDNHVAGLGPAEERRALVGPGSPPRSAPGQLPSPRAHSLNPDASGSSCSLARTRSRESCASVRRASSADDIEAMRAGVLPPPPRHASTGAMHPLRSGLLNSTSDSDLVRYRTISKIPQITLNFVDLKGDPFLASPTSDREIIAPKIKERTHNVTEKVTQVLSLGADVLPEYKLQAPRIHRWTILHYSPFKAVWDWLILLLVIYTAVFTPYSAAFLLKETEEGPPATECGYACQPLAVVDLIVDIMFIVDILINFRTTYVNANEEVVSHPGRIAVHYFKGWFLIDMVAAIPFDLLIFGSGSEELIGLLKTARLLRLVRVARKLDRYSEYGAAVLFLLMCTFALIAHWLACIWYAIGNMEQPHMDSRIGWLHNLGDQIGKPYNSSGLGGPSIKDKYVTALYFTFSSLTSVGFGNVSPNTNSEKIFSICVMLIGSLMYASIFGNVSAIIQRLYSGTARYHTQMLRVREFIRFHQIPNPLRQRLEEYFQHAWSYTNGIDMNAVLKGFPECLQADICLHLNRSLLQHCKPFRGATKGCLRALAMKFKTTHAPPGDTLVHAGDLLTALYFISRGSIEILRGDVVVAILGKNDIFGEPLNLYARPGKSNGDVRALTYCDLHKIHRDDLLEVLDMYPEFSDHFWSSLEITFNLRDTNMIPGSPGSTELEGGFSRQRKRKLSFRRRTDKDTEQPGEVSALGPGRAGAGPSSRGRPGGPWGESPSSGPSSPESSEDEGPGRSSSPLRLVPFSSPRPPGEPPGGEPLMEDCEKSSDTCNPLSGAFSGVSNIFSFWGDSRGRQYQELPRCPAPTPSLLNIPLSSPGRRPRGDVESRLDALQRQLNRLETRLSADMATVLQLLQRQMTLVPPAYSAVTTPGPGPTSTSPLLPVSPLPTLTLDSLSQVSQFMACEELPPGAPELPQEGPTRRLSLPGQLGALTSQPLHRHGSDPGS
# Summary of the method: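 HEK293 cells stably expressing hERG, whole-cell clamp at room temperature. Holding -80 mV, step to +20 mV for 2 s, then -40 mV for 1.6 s, repeated every 10 s. Compound perfused at 1-30 µM, with 100 nM cisapride as reference. Peak -40 mV tail currents normalized to control, n = 4.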
# [8] = target: T1, 5-hydroxytryptamine receptor 3A (Homo sapiens) (UniProt P46098); experiment: Positive allosteric modulation of human 5-HT3A receptor expressed in Xenopus laevis oocytes assessed as increase in 5-HT-induced channel current at 10 uM at -90 mV holding potential by two-electrode voltage clamp method; assay type: cell-based
# T1 sequence (whole entry): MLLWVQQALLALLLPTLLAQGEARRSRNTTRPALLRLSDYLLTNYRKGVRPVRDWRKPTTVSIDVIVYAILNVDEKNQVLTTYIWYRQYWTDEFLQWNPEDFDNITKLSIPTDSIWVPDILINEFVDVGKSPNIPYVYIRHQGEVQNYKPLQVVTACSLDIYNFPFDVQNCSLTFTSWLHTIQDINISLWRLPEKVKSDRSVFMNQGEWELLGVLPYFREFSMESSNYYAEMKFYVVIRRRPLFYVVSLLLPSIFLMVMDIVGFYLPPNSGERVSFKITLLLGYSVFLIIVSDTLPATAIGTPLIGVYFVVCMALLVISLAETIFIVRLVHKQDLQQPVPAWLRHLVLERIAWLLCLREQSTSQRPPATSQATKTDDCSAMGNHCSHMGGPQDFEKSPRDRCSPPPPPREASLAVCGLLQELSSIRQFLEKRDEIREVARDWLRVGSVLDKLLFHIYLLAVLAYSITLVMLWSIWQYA
# [9] = Apparent clearance in rat at 60 mg/kg, po by LC-MS/MS analysis; assay type: ADME, organism-based; conditions: in vivo; summary of the method: as §1
# [10] = Cmax in rat at 3 mg/kg, iv by LC-MS/MS analysis; assay type: ADME, organism-based; parameters: dose 3 mg/kg, route intravenous; conditions: in vivo; summary of the method: as §1
# [11] = tested on: Mus musculus; experiment: Anti-schizophrenic activity in C57BL/6J mouse assessed as protection against MK-801-induced auditory gating deficit by measuring prepulse inhibition impairment at 1 mg/kg, ip at 8 to 16 dB prepulse intensity (reference value: 11%); assay type: functional; parameters: scale not given: the % may be the effect or the level left
smiles,measurement,setting,value
Cc1cccc(Cl)c1-n1cnc2nc(SCc3ccccc3)sc2c1=O,Vd/F,[1],0.6 L/kg
same,Activity,[2],inactive
same,half-life,[3],10.8 h
same,Activity,[4],14%
same,Activity,[5],30%
same,MRT,[6],7 h
same,inhibition (INH),[7],Not Active
same,Activity,[8],inactive
same,CL/F,[9],1 mL/min/kg
same,Cmax,[10],700 ng/mL
same,Activity,[11],28%
